Data as given in ChEMBL document CHEMBL4316598, “Synthesis, antiproliferative and apoptosis induction potential activities of novel bis(indolyl)hydrazide-hydrazone derivatives” (Bioorg Med Chem, 2019).
Activity calls are given as the source filed them. The calls are words filed in the database; no cut-off is given here.

Columns and labels:
MCF7 [1] = test: Induction of nitric oxide production in human MCF7 cells at 5 uM measured over 8 hrs by Griess reaction based assay relative to control; assay type: functional
Procedure, shortened: (§1)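 Cells seeded at 2×10^6 cells/well for 12 h, then exposed to 1, 5 and 10 μM compound for 8 h at 37 °C. Culture supernatant mixed with Griess reagent (0.002% N-1-naphthyl-ethylenediamine dihydrochloride, 0.5% sulfanilic acid, 14% glacial acetic acid). Nitrite read by absorbance at 550 nm and compared with vehicle group.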

HeLa [2] = test: Induction of caspase-dependent apoptosis in human HeLa cells assessed as activation of caspase-9 at 1 to 3 uM after 24 hrs by Western blot analysis; assay type: functional, cell-based
Procedure, shortened: (§2)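 Cells were treated at 1, 3 and 5 µM for 24 h at 37 °C. Lysis was in ice-cold Triton X-100 buffer with protease and phosphatase inhibitors; nuclear proteins were extracted separately. Protein was quantified by BCA. Lysates were separated by electrophoresis, transferred to nitrocellulose and blocked in non-fat milk for 1 h. Primary antibody was applied overnight at 4 °C and secondary for 1 h at 28 °C. Detection was by enhanced chemiluminescence.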

HeLa [3] = test: Induction of ROS generation in human HeLa cells at 5 uM after 4 to 8 hrs in presence of NAC by DCFH-DA staining-based fluorescence spectrophotometric analysis; assay type: functional, cell-based
Procedure, shortened: (§3)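 DCFH-DA ROS: HeLa or MCF-7 cells at 2×10^6/well cultured 12 h, treated 4 or 8 h; t-BHP (10 μM) is the positive control. DCFH-DA 10 μM added for 10 min at 37 °C, cells washed twice with PBS. Fluorescence read at ex 485/em 520 nm. For the NAC arm, NAC (5 mM) is added to the medium before treatment.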

[4] = target: T1, c-Jun N-terminal kinase, JNK (Homo sapiens) (UniProt P45983+P53779+P45984); test: Activation of JNK phosphorylation in human MCF7 cells assessed as increase in ratio of phosphorylated JNK to total JNK level at 5 uM by ELISA; assay type: cell-based
Procedure, shortened: (§4)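 Cell-based ELISA: HeLa or MCF-7 cells (20×10^3/well) grown overnight at 37 °C, 5% CO2, treated with 5 μM, then fixed and blocked. Probed with rabbit anti-total and anti-phospho P38, JNK or ERK1/2 (1:100), then HRP anti-rabbit IgG. Result is the phospho/total ratio; inhibitor arms use […], […] or SP600125. n=3.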

HeLa [5] = test: Induction of nitric oxide production in human HeLa cells at 1 uM measured over 8 hrs by Griess reaction based assay relative to control; assay type: functional
Procedure, shortened: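 Cells were plated at 2×10⁶ cells/well in 24-well plates for 12 h, then treated at 1, 5 and 10 µM for 8 h at 37 °C. Culture supernatant was mixed with Griess reagent (0.002% N-1-naphthylethylenediamine, 0.5% sulfanilic acid, 14% glacial acetic acid). Nitric oxide was quantified by absorbance at 550 nm.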

MCF7 [6] = test: Induction of ERK/MAPK signal transduction pathway in human MCF7 cells assessed as increase in p53 expression; assay type: cell-based
MCF7 [7] = test: Cytotoxicity against human MCF7 cells assessed as reduction in cell viability after 4 hrs by MTT assay; assay type: functional, cell-based
Procedure, shortened: (§5)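 MTT: 10,000–20,000 cells/well attached for 16 h, then washed twice with serum-free RPMI. Treated with 1–200 µM for 4 h, 3 parallel runs per concentration. MTT added for 2 h; medium partly removed and isopropanol added. A590 read. Viability = (A treated − A doxorubicin)/(A medium − A doxorubicin)×100. Mean of three experiments, triplicate wells each.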

FaDu = test: Cytotoxicity against human FADU cells assessed as reduction in cell viability after 4 hrs by MTT assay; assay type: functional, cell-based
HeLa [8] = test: Induction of apoptosis in human HeLa cells assessed as viable cells at 1 uM after 12 hrs by annexin-V FITC/propidium iodide staining based flow cytometric analysis relative to control; assay type: functional; details: read-out: Activity
Procedure, shortened: (§6)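 Cells were grown in DMEM with 10% heat-inactivated FBS at 37 °C and 5% CO₂, then plated at 500,000 cells/well in 24-well plates. They were treated from a DMSO stock (DMSO ≤0.1%) for 8, 12 or 16 h. After a PBS wash, cells were resuspended in binding buffer (10 mM HEPES pH 7.4, 2.5 mM CaCl₂, 140 mM NaCl, 0.1% BSA), stained 40 min with FITC-annexin V, then with PI, and run on the flow cytometer immediately. Values are the mean of three independent experiments.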

HeLa [9] = test: Induction of caspase-dependent apoptosis in human HeLa cells assessed as activation of caspase-8 at 1 to 3 uM after 24 hrs by Western blot analysis; assay type: functional, cell-based; procedure, shortened: as §2
HeLa [10] = test: Induction of apoptosis in human HeLa cells assessed as late apoptotic cells at 1 uM after 12 hrs by annexin-V FITC/propidium iodide staining based flow cytometric analysis relative to control; assay type: functional; procedure, shortened: as §6
MCF7 [11] = test: Induction of apoptosis in human MCF7 cells assessed as change in Bid level at 1 to 3 uM after 24 hrs by Western blot analysis; assay type: functional, cell-based; procedure, shortened: as §2
[12] = Cytotoxicity against HEK293 cells assessed as cell viability at 200 uM after 4 hrs by MTT assay relative to control; assay type: cell-based; details: human, read-out: Activity; procedure, shortened: as §5
MCF7 [13] = test: Induction of apoptosis in human MCF7 cells assessed as effect on Mcl-1 long level at 1 to 3 uM after 24 hrs by Western blot analysis; assay type: functional, cell-based; procedure, shortened: as §2
Homo sapiens [14] = species on record: Homo sapiens; test: Inhibition of PKA phosphorylation (unknown origin) after 5 to 60 mins by bioluminescence assay
Procedure, shortened: (§7)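 Kinase activity measured with compound at 1, 5, 10 and 50 μM, using a Kinase Reaction Rate Kit. Phosphorylation was followed by bioluminescent monitoring of ATP consumption, with light read at 5 min and 1 h. Staurosporine served as positive control. Data given as % kinase inhibition (% of control activity), from two separate experiments.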

HeLa [15] = test: Induction of ROS generation in human HeLa cells at 5 uM after 4 hrs by DCFH-DA staining-based fluorescence spectrophotometric analysis relative to control; assay type: functional; procedure, shortened: as §3
MCF7 [16] = test: Induction of nitric oxide production in human MCF7 cells measured over 8 hrs by Griess reaction based assay; assay type: functional, cell-based; procedure, shortened: as §1
MCF7 [17] = test: Induction of apoptosis in human MCF7 cells assessed as up-regulation of acetylated p53 level at 5 uM after 24 hrs by sandwich ELISA; assay type: functional, cell-based
Procedure, shortened: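 Cells were treated at 5 µM for 12, 24 and 48 h. Lysis was in ice-cold lysis buffer with 1 mM PMSF (5 min on ice), followed by three freeze-thaw cycles and a 10 min spin at 4 °C. Acetylated and total p53 were measured in the supernatant by kit sandwich ELISA, read at 450 nm. The control index is sample absorbance divided by that of untreated cells at the same time. Values are mean ± SD of triplicate experiments.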

Homo sapiens [18] = species on record: Homo sapiens; test: Inhibition of PKA phosphorylation (unknown origin) at 50 uM after 5 to 60 mins by bioluminescence assay relative to control; procedure, shortened: as §7
[19] = target: T1, c-Jun N-terminal kinase, JNK (Homo sapiens); test: Activation of JNK phosphorylation in human MCF7 cells assessed as increase in ratio of phosphorylated JNK to total JNK level at 5 uM in presence of JNK inhibitor SP600125 by ELISA; assay type: cell-based; procedure, shortened: as §4
MCF7 [20] = test: Induction of nitric oxide production in human MCF7 cells at 1 uM measured over 8 hrs by Griess reaction based assay relative to control; assay type: functional; procedure, shortened: as §1

In the case of `Cn1cc(/C=N\NC(=O)c2cn(C)c3ccc(Br)cc23)c2ccccc21`, the Activity (MCF7 [1]) is reported as 48.9%, the Activity (HeLa [2]) is reported as “inactive” and the Activity (HeLa [3]) is reported as “inactive”. The Activity [4] was “Active”, the Activity (HeLa [5]) was 29.8% and the Activity (MCF7 [6]) was “Active”. The Activity (MCF7 [7]) was “Dose-dependent effect”, the IC50 (MCF7 [7]; Homo sapiens, MCF7, 4 h, read-out: IC50) was 1.19 µM and the Activity (FaDu) was “Dose-dependent effect”. For the same compound, the IC50 (FaDu) was 9.64 µM, the viability at 1 µM (HeLa [8]) was 47.8% and the Activity (HeLa [9]) was “inactive”. For the same compound, the Activity (HeLa [10]) was 18.42%, the Activity (MCF7 [11]) was “inactive” and the viability at 4 h, 200 µM [12] was 95%. For the same compound, the Activity (MCF7 [13]) was “inactive”, the inhibition (Homo sapiens [14]) was “Dose-dependent effect” and the Activity (HeLa [15]) was 29.9%. The Activity (MCF7 [16]) was “Dose-dependent effect”, the Activity (MCF7 [17]) was “Active” and the inhibition (Homo sapiens [18]) was 45%. For the same compound, the Activity [19] was “inactive” and the Activity (MCF7 [20]) was 32.1%.
